The results in this text go back to ChEMBL document CHEMBL1123133, “1H-2-Benzopyran-1-one derivatives, microbial products with pharmacological activity. Conversion into orally active derivatives with antiinflammatory and antiulcer activities” (J Med Chem, 1985).

Data set [1] can be described thus: Lipid solubility measured as chloroform-water partition coefficient. Type of data set: physicochemical. The method, boiled down:
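Partition between chloroform and 10 mM phosphate buffer pH 7.5 (1:1 volume); drug at 1 mg/mL initially in aqueous phase, shaken 20 min at 20 °C, centrifuged, both phases quantified by HPLC. HCl salts used.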

A short description of data set [2]: Concentration detected in blood of rat 1 hr after an oral dose of 200 mg/kg. Type of data set: ADME, organism-based. The arrangement: dose 200 mg/kg, route oral. The method, boiled down: (§1)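 Male Wistar rats (120–160 g), 5–7 per group, fasted 24 h, given 200 mg/kg orally as aqueous HCl salt formulation (drug/glycerin/HCO-60 1/12/0.05 by weight). Jugular blood taken under ether at 1 or 3 h into citric acid; plasma deproteinized with ethanol (acetone for 5d) and analysed by C18 HPLC at 254 nm. Values recovery-corrected, mean of 6–7 rats.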

A short description of data set [3]: Concentration detected in blood of rat 3 hr after an oral dose of 200 mg/kg of the compound. Type of data set: ADME, organism-based. Also on record: dose 200 mg/kg, route oral. The method, boiled down:
as §1

Data set [4] relates to Rattus norvegicus. Briefly: % recovery 1 from whole blood of 7 wistar rats after an oral dose of the compound. Type of data set: ADME, organism-based. The following applies: in vivo.
For data set [5], the system named is Rattus norvegicus. Briefly: Gastroprotective activity as % protection against stress ulcers in 5 rats after an intraperitoneal dose of 12.5 mg/kg. Type of data set: functional. The method, boiled down:
(§2)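 Stress ulcer by restraint and water immersion: male Wistar rats (160–180 g), fasted 24 h, given test compound po or ip as HCl salt in aqueous glycerin/HCO-60 formulation (1/12/0.05 by weight). Vehicle-only controls. After 1 h, restrained in net cage and immersed in 21 °C water for 6 h. Percent ulcer inhibition calculated; five rats per dose.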

Data set [6] concerns Rattus norvegicus. The data set can be described thus: Gastroprotective activity as % protection against stress ulcers in 5 rats after an intraperitoneal dose of 25 mg/kg. Type of data set: functional. The procedure, abridged:
as §2

In data set [7] the test system is Rattus norvegicus. Briefly: Gastroprotective activity as % protection against stress ulcers in 5 rats after an intraperitoneal dose of 50 mg/kg. Type of data set: functional. The procedure, abridged: as §2
The test system of data set [8] is Rattus norvegicus. Briefly: Gastroprotective activity as % protection against stress ulcers in 5 rats after an oral dose of 100 mg/kg. Type of data set: functional. The method, boiled down:
as §2

For data set [9], the system named is Rattus norvegicus. The data set can be described thus: Gastroprotective activity as % protection against stress ulcers in 5 rats after an oral dose of 25 mg/kg. Type of data set: functional. The method, boiled down:
as §2

The test system of data set [10] is Rattus norvegicus. The data set can be described thus: Gastroprotective activity as % protection against stress ulcers in 5 rats after an oral dose of 50 mg/kg. Type of data set: functional. The method, boiled down:
as §2

The test system of data set [11] is Rattus norvegicus. Briefly: Concentration 5b detected in blood of rat 1 hr after an oral dose of 200 mg/kg of the compound. Type of data set: ADME, organism-based. The arrangement: dose 200 mg/kg, route oral. To be noted: in vivo. The procedure, abridged: as §1
Data set [12] deals with Rattus norvegicus. The data set can be described thus: Concentration 5b detected in blood of rat 3 hr after an oral dose of 200 mg/kg of the compound. Type of data set: ADME, organism-based. The arrangement: dose 200 mg/kg, route oral. The following applies: in vivo. The procedure, abridged: as §1
The nature of data set [13]: Solubility in water, tested as a HCl salt. Type of data set: physicochemical. To be noted: read-out: S. The procedure, abridged: (§3)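 HCl salts suspended in excess in water or 10 mM phosphate buffer pH 7.5, sonicated 10 min at 20 °C to saturation, centrifuged; supernatant quantified by HPLC.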
Data set [14] has as its system Rattus norvegicus. Briefly: % recovery of the compound, compound 1 and compound 6a from whole blood of 7 wistar rats after an oral dose of the compound. Type of data set: ADME, organism-based. The following applies: in vivo.
Data set [15] relates to Cavia porcellus. Briefly: Antiinflammatory activity evaluated as Minimum effective oral dose that inhibits dextran UV erythema in guinea pig. Type of data set: functional.
Data set [16] has as its system Rattus norvegicus. Briefly: Antiinflammatory activity evaluated as Minimum effective oral dose that inhibits bradykinin paw edema in rat. Type of data set: functional.
Data set [17] deals with Rattus norvegicus. The data set can be described thus: Antiinflammatory activity evaluated as Minimum effective oral dose that inhibits carrageenan paw edema in rat. Type of data set: functional. (In general: In the carrageenan paw model, swelling and tenderness develop within hours.)
The subject of data set [18] is Rattus norvegicus. The data set can be described thus: Antiinflammatory activity evaluated as Minimum effective oral dose that inhibits dextran paw edema in rat. Type of data set: functional.
For data set [19], the system named is Rattus norvegicus. Briefly: Antiinflammatory activity evaluated as Minimum effective oral dose that inhibits adjuvant arthritis in rats. Type of data set: functional. The method, boiled down: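 Adjuvant arthritis: male Sprague-Dawley rats (180–200 g), 8–10 per group, injected in right hind paw with Mycobacterium butyricum powder in corn oil (0.6 mg/0.1 mL). Oral dosing started 1 h after adjuvant, then daily for 18 days; observed 28 days. Minimum effective dose recorded.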

Data set [20] is described as follows: Acute toxicity evaluated as oral lethal dose in rat. Type of data set: organism-based. To be noted: in vivo. The method, boiled down: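 Oral dosing of male Wistar rats (120-140 g), given as HCl salt; LD50 derived from mortality over 7 days.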
The subject of data set [21] is Rattus norvegicus. Briefly: Gastroprotective activity as % protection against stress ulcers in 5 rats after an oral dose of 12.5 mg/kg. Type of data set: functional. The method, boiled down: as §2
Data set [22] is described as follows: Solubility in phosphate buffer, tested as a HCl salt. Type of data set: physicochemical. The procedure, abridged:
as §3

The test system of data set [23] is Rattus norvegicus. The data set can be described thus: Concentration 5c detected in blood of rat 1 hr after an oral dose of 200 mg/kg of the compound. Also on record: dose 200 mg/kg, route oral. The following applies: in vivo. Type of data set: ADME, organism-based. The procedure, abridged: (§4)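 Male Wistar rats (120–160 g, 5–7 per group) fasted 24 h, then given 200 mg/kg orally as the HCl salt in a glycerin/HCO-60 formulation (drug/glycerin/HCO-60 1/12/0.05 by weight) in aqueous solution. At 1 or 3 h, jugular blood was citrated and plasma was ethanol-deproteinized, then analysed by reverse-phase HPLC at 254 nm. Values were recovery-corrected from blood spiked at 50 μg/mL and are means of 6–7 rats.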

The subject of data set [24] is Rattus norvegicus. Briefly: Concentration 5c detected in blood of rat 3 hr after an oral dose of 200 mg/kg of the compound. Type of data set: ADME, organism-based. Also on record: dose 200 mg/kg, route oral. To be noted: in vivo. The method, boiled down: as §4
For data set [25], the system named is Rattus norvegicus. Briefly: Concentration 6c detected in blood of rat 1 hr after an oral dose of 200 mg/kg of the compound. Type of data set: ADME, organism-based. Also on record: dose 200 mg/kg, route oral. To be noted: in vivo. The method, boiled down: as §4
The test system of data set [26] is Rattus norvegicus. Briefly: Concentration 6c detected in blood of rat 3 hr after an oral dose of 200 mg/kg of the compound. Also on record: dose 200 mg/kg, route oral. To be noted: in vivo. Type of data set: ADME, organism-based. The method, boiled down:
as §4

Data set [27] deals with Rattus norvegicus. The data set can be described thus: Concentration detected in blood of rat 3 hr after an oral dose of 200 mg/kg; ND is Not Detected. Type of data set: ADME, organism-based. Also on record: dose 200 mg/kg, route oral. To be noted: in vivo. The procedure, abridged: as §1
The test system of data set [28] is Rattus norvegicus. The data set can be described thus: Concentration 1 detected in blood of rat 1 hr after an oral dose of 200 mg/kg of the compound; ND is Not Detected. Type of data set: ADME, organism-based. Also on record: dose 200 mg/kg, route oral. The following applies: in vivo. The procedure, abridged:
as §1

Data set [29] relates to Rattus norvegicus. Briefly: % recovery from whole blood of 7 wistar rats after an oral dose of the compound. Type of data set: ADME, organism-based. To be noted: in vivo.

Regarding `CNCC(=O)O` [SARCOSINE], in data set [1], the P was under 0.03.
As to `Cn1cnc2c1c(=O)[nH]c(=O)n2C` [THEOBROMINE], the P in data set [1] is given as 0.1.
In turn, `CC(C)C[C@H](NC(=O)C(O)C1OC(=O)CC1N)[C@@H]1Cc2cccc(O)c2C(=O)O1.Cl` (stereo partly specified) registered a concentration at 1 h in data set [2] of 800 ng/mL. This compound showed a concentration at 3 h in data set [3] of 600 ng/mL. In [4], this compound gave a Recovery of 50%. Also, the Protection in data set [5] was determined as 66%; in data set [6] it was 83%; in [7] it was 83%; in [8], 78%; in [9], 44%; in [10], 66%.
What is called ED50 is the midpoint of the dose-response relation. The low end stands for greater potency, the high end for weaker potency. As usually defined, the LD50 is the dose at which mortality reaches 50%. Low readings indicate greater toxicity, high ones lower toxicity. As for `CCNC1CC(=O)OC1C(O)C(=O)NC(CC(C)C)C1Cc2cccc(O)c2C(=O)O1` (stereo unspecified), the Concentration in [11] stood at 17.5 µg/mL; in data set [12], 8.3 µg/mL. Moreover, the solubility in data set [13] is over 100 mg/mL; in [22] it was 11000 µg/mL. Further, the P in data set [1] is 43. Moreover, in [14], the Recovery was 20%. The ED50 in data set [15] was 13 mg/kg; in data set [16], 182 mg/kg; in data set [17], over 200 mg/kg; in [18], 47 mg/kg. For the same compound, the EDmin in [19] turned out to be 20 mg/kg. The compound also returned an LD50 in data set [20] of 1250 mg/kg. The Protection in data set [5] is reported as 66%; in data set [6], 76%; in data set [7], 100%; in data set [8], 89%; in data set [21] it was 33%; in [9], 56%. The compound also returned a Protection in [10] of 78%.
Consider `CNc1ccccc1`, for which the P in [1] is listed as over 19.
Take `CCCNC1CC(=O)OC1C(O)C(=O)NC(CC(C)C)C1Cc2cccc(O)c2C(=O)O1` (stereo unspecified): the Concentration in [23] came out at 14.2 µg/mL; in data set [24], 3.4 µg/mL; in [25], 6.4 µg/mL; in data set [26] it was 3.4 µg/mL. Besides, the solubility is over 100 mg/mL in data set [13] and 1600 µg/mL in [22]. Moreover, the P in [1] is given as 260. This compound had a Recovery in data set [14] of 40%. In addition, the ED50 in [15] amounted to 12 mg/kg; in data set [16], 69 mg/kg; in data set [17], 124 mg/kg; in data set [18], 43 mg/kg. Also, the EDmin in data set [19] amounted to 15 mg/kg. For the same compound, the 50% lethal dose (LD50) in data set [20] was determined as 1080 mg/kg. In addition, the Protection is reported as 44% in [5]; 66% in [6]; 89% in data set [7]; 100% in data set [8]; 17% in [21]; 78% in [9]. The compound further came in with a Protection in data set [10] of 94%.
As for `CC(C)C[C@H](NC(=O)[C@@H](O)[C@@H](O)[C@@H](N)CC(=O)O)[C@@H]1Cc2cccc(O)c2C(=O)O1`, the Concentration entry in data set [27] and in data set [28] was “Not detected” each time. In data set [29], this compound returned a Recovery of 50%. In addition, the Protection in data set [5] is recorded as 78%; in data set [6], 100%; in data set [7], 94%; in data set [8], 17%; in data set [9], 0%; in data set [10] it was 0%.
For the compound `COc1ccc2c(c1)c(CC(=O)O)c(C)n2C(=O)c1ccc(Cl)cc1` [INDOMETHACIN], the ED50 was under 6 mg/kg in data set [15], over 25 mg/kg in data set [16], 1.3 mg/kg in data set [17] and over 25 mg/kg in data set [18]. For the same compound, the EDmin in data set [19] was found to be 3 mg/kg.
